The term MIC denotes the lowest concentration that inhibits growth of the organism. High values mean weaker potency, low ones greater potency. The CC50 is the concentration giving 50% cytotoxicity. High values mean better tolerance by the cells, low ones harm at low concentration.

Our source for the MIC and CC50 values is ChEMBL document CHEMBL1138024, “Aryl urea analogs with broad-spectrum antibacterial activity” (Bioorg Med Chem Lett, 2004).

Format in all cases: functional
The subject of assay [1] is Staphylococcus aureus. Description: Minimum inhibitory concentration against Staphylococcus aureus ATCC 13709; value ranges from 3-6 uM.
Assay [2] concerns Enterococcus faecalis. Description: Minimum inhibitory concentration against Enterococcus faecalis ATCC 29212; value ranges from 6-12 uM.
Assay [3] has as its system Klebsiella pneumoniae. Description: Minimum inhibitory concentration against Klebsiella pneumoniae ATCC 13383; value ranges from 3-6 uM.
Assay [4] deals with Staphylococcus aureus. Description: Minimum inhibitory concentration against Staphylococcus aureus ATCC 13709 (+4% BSA); value ranges from 25-50 uM. Put shortly:
(§1)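 Same microdilution MIC against S. aureus ATCC 13709, but with 4% bovine serum albumin in the wells. Compound in 0.5% DMSO in water, inoculum about 10³–10⁴ CFU/well, duplicates. Growth was read as A595 after 20–24 h at 37°C against a compound-free control. MIC is reported as the range between full inhibition and viable growth.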

A further assay relates to Proteus vulgaris. Description: Minimum inhibitory concentration against Proteus vulgaris ATCC 8427; value ranges from 12-25 uM.
For assay [5], the system named is Escherichia coli. Description: Minimum inhibitory concentration against Escherichia coli ATCC 25922; value ranges from 12-25 uM.
The subject of assay [6] is Staphylococcus aureus. Put plainly: In vitro antibacterial activity against Staphylococcus aureus; value ranges from 3-6 uM.
Assay [7] relates to Huh-7. Description: Cytotoxic concentration against Huh7 cells at 48 hours in MTT assay; value ranges from 50-100 uM. The settings on record: Homo sapiens, Huh-7, 48 h. On the technique in general: Tetrazolium dyes change colour on reduction, which living cells bring about.
The next assay relates to Pseudomonas aeruginosa. Description: Minimum inhibitory concentration against Pseudomonas aeruginosa ATCC 25416.
In assay [8] the test system is Enterococcus faecium. Description: Minimum inhibitory concentration against Enterococcus faecium ATCC 6569; value ranges from 6-12 uM.
In a further assay the test system is Streptococcus pyogenes. Put plainly: Minimum inhibitory concentration against Streptococcus pyogenes ATCC 49399; value ranges from 3-6 uM.
The subject of assay [9] is Enterococcus faecalis. Description: Minimum inhibitory concentration against Enterococcus faecalis ATCC 29212; value ranges from 3-6 uM.
The subject of assay [10] is Staphylococcus aureus. Description: Minimum inhibitory concentration against Staphylococcus aureus ATCC 13709 (+4% BSA); value ranges from 12-25 uM. Put shortly:
as §1

In assay [11] the test system is Klebsiella pneumoniae. Description: Minimum inhibitory concentration against Klebsiella pneumoniae ATCC 13383; value ranges from 6-12 uM.
The test system of assay [12] is Enterococcus faecium. Description: Minimum inhibitory concentration against Enterococcus faecium ATCC 6569.
In assay [13] the test system is Escherichia coli. Put plainly: Minimum inhibitory concentration against Escherichia coli ATCC 25922; value ranges from 6-12 uM.
In assay [14] the test system is Huh-7. Description: Cytotoxic concentration against Huh7 cells at 48 hours in MTT assay; value ranges from 12.5-25 uM. The conditions noted are these: Homo sapiens, Huh-7, 48 h.
Assay [15] deals with Staphylococcus aureus. Put plainly: Minimum inhibitory concentration against Staphylococcus aureus ATCC 13709 (+4% BSA); value ranges from 50-100 uM. Put shortly:
as §1

For assay [16], the system named is Enterococcus faecium. Description: Minimum inhibitory concentration against Enterococcus faecium ATCC 6569; value ranges from 3-6 uM.

≈ marks a conversion by molar mass, not a printed value.

In the case of `CCOc1c(Br)cc(Br)cc1CNCCCNC(=O)Nc1ccc(C(F)(F)F)cc1`, the MIC stood at 6 µM (≈ 3.32 µg/mL) in the assay with Staphylococcus aureus [1]; 12 µM (≈ 6.64 µg/mL) in the assay with Enterococcus faecalis [2]; 6 µM (≈ 3.32 µg/mL) against Klebsiella pneumoniae [3]; 50 µM (≈ 27.7 µg/mL) with Staphylococcus aureus [4]; 25 µM (≈ 13.8 µg/mL) against Proteus vulgaris; 25 µM (≈ 13.8 µg/mL) with Escherichia coli [5]. The MIC is 6 µM (≈ 3.32 µg/mL) in the assay with Staphylococcus aureus [6], more than 100 µM against Pseudomonas aeruginosa, 12 µM (≈ 6.64 µg/mL) in the assay on Enterococcus faecium [8] and 6 µM (≈ 3.32 µg/mL) in the assay on Streptococcus pyogenes. In addition, in the assay on Huh-7 [7], the CC50 came to 100 µM.

On to `O=C(NCCCNCc1ccc(Oc2ccccc2)cc1)Nc1ccc(C(F)(F)F)cc1`, for which the minimum inhibitory concentration (MIC) was 6 µM (≈ 2.66 µg/mL) against Staphylococcus aureus [1]; 6 µM (≈ 2.66 µg/mL) against Enterococcus faecalis [9]; 25 µM (≈ 11.1 µg/mL) in the assay on Staphylococcus aureus [10]; 12 µM (≈ 5.32 µg/mL) in the assay on Klebsiella pneumoniae [11]; 25 µM (≈ 11.1 µg/mL) against Proteus vulgaris; more than 100 µM in the assay on Enterococcus faecium [12]. Besides, the minimal inhibitory concentration (MIC) against Staphylococcus aureus [6] is 6 µM (≈ 2.66 µg/mL); in the assay with Escherichia coli [13] it was 12 µM (≈ 5.32 µg/mL); with Pseudomonas aeruginosa it was more than 100 µM; against Streptococcus pyogenes, 6 µM (≈ 2.66 µg/mL). The molecule further came in with a half-maximal cytotoxic concentration (CC50) in the assay with Huh-7 [14] of 25 µM.

Consider `CC(C)(C)c1ccc(CNCCCNC(=O)Nc2ccc(C(F)(F)F)cc2)cc1`, for which the minimal inhibitory concentration (MIC) turned out to be 100 µM (≈ 40.7 µg/mL) in the assay on Staphylococcus aureus [15]; 6 µM (≈ 2.44 µg/mL) in the assay with Staphylococcus aureus [1]; 12 µM (≈ 4.89 µg/mL) in the assay on Enterococcus faecalis [2]; 6 µM (≈ 2.44 µg/mL) against Klebsiella pneumoniae [3]; 6 µM (≈ 2.44 µg/mL) in the assay with Enterococcus faecium [16]; 25 µM (≈ 10.2 µg/mL) against Proteus vulgaris. Moreover, the MIC is 6 µM (≈ 2.44 µg/mL) against Staphylococcus aureus [6], 12 µM (≈ 4.89 µg/mL) in the assay with Escherichia coli [13], more than 100 µM against Pseudomonas aeruginosa and 6 µM (≈ 2.44 µg/mL) in the assay on Streptococcus pyogenes.
